Results reported in publication PMC7607594 (BMJ Open Diabetes Research & Care, 2020).

What was measured:
[1] = ^68Ga-DOTA PET imaging of visceral blood flow; format: in vivo, Yucatan mini-pigs; conditions: for K1 (unidirectional transfer rate from blood to tissue): 1-tissue compartment model, mean±SEM
Procedure, shortened: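 Visceral perfusion was measured in anesthetized lean and obese Yucatan mini-pigs during the same session, after GLP-1r imaging. 68Ga-DOTA at 1.2 MBq/kg was given IV over 10 s, followed by a dynamic PET of 10 min in 46 frames. Arterial input came from an arteriovenous loop. Images were partial-volume corrected. K1 came from a one-tissue compartment fit. Mean±SEM, unpaired t-test.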

GLP-1r = target: T1, GLP-1r (Sus scrofa, UniProt A0ACM8QMX0); assay: GLP-1r PET imaging with compartmental kinetic analysis; format: in vivo, Yucatan mini-pigs; conditions: 2-tissue compartment model, mean±SEM
T1 sequence (A0ACM8QMX0 24-463): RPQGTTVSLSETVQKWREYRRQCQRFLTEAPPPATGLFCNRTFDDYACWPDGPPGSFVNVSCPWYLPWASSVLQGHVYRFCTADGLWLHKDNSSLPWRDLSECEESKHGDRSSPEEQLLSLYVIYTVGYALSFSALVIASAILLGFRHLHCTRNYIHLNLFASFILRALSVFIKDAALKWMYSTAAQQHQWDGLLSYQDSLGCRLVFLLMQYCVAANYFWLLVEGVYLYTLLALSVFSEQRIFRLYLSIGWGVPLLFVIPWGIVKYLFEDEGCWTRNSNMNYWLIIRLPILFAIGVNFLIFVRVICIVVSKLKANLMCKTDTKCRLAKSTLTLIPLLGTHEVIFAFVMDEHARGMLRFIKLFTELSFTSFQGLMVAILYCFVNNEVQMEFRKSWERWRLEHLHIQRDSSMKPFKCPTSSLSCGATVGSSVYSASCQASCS
Procedure, shortened: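 Adult Yucatan mini-pigs, lean or obese, anesthetized; a 68Ga-labeled GLP-1r agonist radiotracer at 0.2 MBq/kg was given IV over 30 s. A dynamic abdominal PET-CT scan ran for 60 min in 30 frames, either fasted or at euglycemic–hyperinsulinemic clamp plateau (insulin 120 mU kg−1 h−1, 20% glucose). Arterial input came from an external arteriovenous loop gamma detector. Vs came from a 2-tissue compartment fit. Mean±SEM, unpaired t-test.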

Row | K1 (unidirectional transfer rate from blood to tissue) ([1]; duodenum, lean) [mL ccm^−1 min^−1] | K1 (unidirectional transfer rate from blood to tissue) ([1]; pancreas, obese) [mL ccm^−1 min^−1] | reduction of K1 for the flow-coded images ([1]; pancreatic level, obese versus lean animals) | K1 (unidirectional transfer rate from blood to tissue) ([1]; subcutaneous fat, lean) [mL ccm^−1 min^−1] | K1 (unidirectional transfer rate from blood to tissue) ([1]; subcutaneous fat, obese) [mL ccm^−1 min^−1] | K1 (unidirectional transfer rate from blood to tissue) ([1]; visceral fat, lean) [mL ccm^−1 min^−1] | K1 (unidirectional transfer rate from blood to tissue) ([1]; visceral fat, obese) [mL ccm^−1 min^−1] | GLP-1r binding potential (Vs, distribution volume of specific binding) (GLP-1r; duodenum, lean, fasted) [mL/ccm] | GLP-1r binding potential (Vs, distribution volume of specific binding) (GLP-1r; duodenum, lean, insulin (clamp plateau)) [mL/ccm] | GLP-1r binding potential (Vs, distribution volume of specific binding) (GLP-1r; duodenum, obese, fasted) [mL/ccm] | GLP-1r binding potential (Vs, distribution volume of specific binding) (GLP-1r; duodenum, obese, insulin (clamp plateau)) [mL/ccm] | GLP-1r binding potential (Vs, distribution volume of specific binding) (GLP-1r; pancreas, obese, fasted) [mL/ccm] | GLP-1r binding potential (Vs, distribution volume of specific binding) (GLP-1r; subcutaneous fat, lean, fasted) [mL/ccm] | GLP-1r binding potential (Vs, distribution volume of specific binding) (GLP-1r; subcutaneous fat, obese, fasted) [mL/ccm] | GLP-1r binding potential (Vs, distribution volume of specific binding) (GLP-1r; visceral fat, lean, fasted) [mL/ccm] | GLP-1r binding potential (Vs, distribution volume of specific binding) (GLP-1r; visceral fat, obese, fasted) [mL/ccm] | Substance
1 | 0.14±0.02 | 0.14±0.05 | about 90% | 0.08±0.03 | 0.01±0.01 | 0.02±0.01 | 0.03±0.01 |  |  |  |  |  |  |  |  |  | ^68Ga-DOTA
2 |  |  |  |  |  |  |  | 3.02±0.20 | 2.62±0.17 | 2.87±0.29 | 2.88±0.25 | 1.49±0.47 | 0.13±0.02 | 0.06±0.02 | 0.44±0.13 | 0.13±0.02 | [^68Ga]Ga-DO3A-VS-Cys40-exendin-4
